Wee1 stabilizer: Wee1 degradation inhibitors, primary screen, cell-based, HeLa, Wee1K328M-luciferase, luminescence. Wee1-like protein kinase (Homo sapiens), P30291. HeLa Luc-Wee1K328M stability; 100% = proteasome inhibitor MG132 effect. reporter increase, % at 5 µM. 220,000 tested, 1.2% active. AID 1321, 2008;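 active = activation above the mean of all tested compounds plus 3 SD, set per screening run, cut at about 8.8% in these data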;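 note: cells exposed to compound for 20 h before luminescence read; 0% = DMSO alone and 100% = MG132 at 30 µM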
APP 5'UTR act: activators of APP 5'UTR luciferase reporter, primary screen, SH-SY5Y cells; SH-SY5Y APP 5'UTR luciferase reporter, luminescence; zero percent = DMSO vehicle wells; activation, % at 2 µM; 190,000 tested, 1% active;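 active = activation above a set limit, based on mean plus 3 SD of controls, cut at about 140% in these data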
Mdm2 ligase inh: MDM2-luciferase reporter signal enhancers, primary screen, MDM2 E3 ligase inhibitor project, cell-based, luminescence, 1536-well. signal enhancement, % at 5 µM. cell-based MDM2 ubiquitination luciferase reporter, 2 h; 0 = plate control, 100 = twice control, blank-subtracted. 210,000 tested, 0.11% active;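 active = signal enhancement of 30% or more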;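 note: luminescence tracks abundance of the self-degrading MDM2-luciferase fusion protein; higher signal means inhibition of MDM2 E3 ligase activity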
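system = mammalian cells stably expressing self-ubiquitinating, self-degrading MDM2 E3–luciferase fusion | quantity = 2000 cells per well seeded | incubation = 4 h cell settling then 2 h compound exposure, 37 °C | signal = SteadyLite luminescence, 15 min reagent step | benchmarks = plate control and blank wells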
STAT1 activator: STAT1 signaling activators, primary screen, cell-based, HTS, luciferase reporter; NIH 3T3 STAT1-luciferase reporter, IFN-gamma, luminescence; 100% = IFN-gamma alone, no compound; activation (% of control), % at 5.5 µM; 200,000 tested, 2.6% active; AID 932, 2007;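 active = activation above the screen-wide mean activation plus 3 SD, cut at about 130% in these data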;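 note: raw ratio to IFN-gamma control signal so 100% means no change and 0% no light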
NF-kB neuron act: activators of NF-kB expression in neurons, primary screen, cell-based, HTS; 190,000 tested, 1.6% active; human neuronal cells, NF-kB reporter expression; active compounds read high; fold change at 12.5 µM; AID 1239, 2008; in the data active = fold change above about 3.3
p97 inhibitor: inhibitors of human p97 ATPase, primary screen, biochemical; Transitional endoplasmic reticulum ATPase (Homo sapiens), P55072; AID 1481, 2009; 220,000 tested, 0.42% active; recombinant p97 ATPase, Kinase-Glo ATP luminescence, 3 h; inhibition, % at 8 µM; in the data active = inhibition above about 15%;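 note: 0% = DMSO vehicle and 100% = wells lacking enzyme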
Starred values were filed as active, the others as inactive; x = not tested or not shown. This is a sample that favours compounds with a hit; in the whole collection about 4.6% have one here.

SMILES	Wee1 stabilizer	APP 5'UTR act	Mdm2 ligase inh	STAT1 activator	NF-kB neuron act	p97 inhibitor
COc1ccc(NC(=O)c2csc3c2CCCC3)cc1	4	159*	-12	142*	7.3*	-5
COc1cc(/C=N/Nc2snc(SC)c2C#N)cc(OC)c1OC	-1	-8	-22	92	1.7	-6
Cc1ccc(NC(=O)c2c(C)nc(Nc3nc4ccccc4o3)nc2C)cc1	-1	-10	-30	93	0.9	-2
Cc1ccsc1C1Nc2ccccc2C(=O)N1O (stereo not drawn)	9.0*	-2	15	86	1.4	-4
CCC(C)N1C(=O)S/C(=C/c2ccc(N3CCOCC3)cc2C)C1=O (stereo not drawn)	8	61	-6	132*	0.5	-4
CC(C)NS(=O)(=O)c1ccc(CCC(=O)NCc2ccncc2)cc1	9.5*	-6	-14	104	1.1	5
C=COC(=O)CSc1nc(-c2cccs2)ccc1C#N	-1	90	-17	136*	1.9	1
Cc1ccc(-c2nc3sc4c(c3c(=O)n2N)CC(C)(C)OC4)cc1	-1	-4	-5	102	1.1	1
O=C(Nc1ccc2c(c1)OCCO2)NC12CC3CC(CC(C3)C1)C2	7	90	-12	142*	1.7	0
COc1ccc(OC)c(C2SCCN2S(C)(=O)=O)c1 (stereo not drawn)	-1	15	1	111	1.2	3
CN(C(=O)/C=C/c1cnc2ccccc2c1)C1CCCCC1	5	275*	-37	105	3.9*	1
O=C(O)c1cccnc1Nc1ccc(Cl)cc1	-2	11	-6	143*	2.8	3
CCOC(=O)c1ccc(Nc2nc(=O)c3cccnc3s2)cc1	0	19	-9	112	4.1*	-4
O=C(NC1CCCCCCC1)c1ccccc1O	-1	92	-14	95	2.2	2
Cc1c(/C=N/NC(=O)C(C)(C)Oc2ccc(Cl)cc2)cnn1C	9.9*	-5	-18	101	1.1	4
CCOc1ccc(NC(=O)Nc2cc(C)ccc2F)cc1	6	131	-7	129*	2.4	-9
CCC(C)C(NC(=O)C1CCC(C)CC1)C(=O)Nc1cc(OC)ccc1OC (stereo not drawn)	7	1	-20	101	0.94	-1
CC(=O)c1cnc2c(-c3ccc(Cl)cc3)cnn2c1C	2	7	2	126	1.7	-1
CN(C)c1nc(/C=C(\C#N)C(N)=O)c(Cl)n1-c1ccc(F)cc1	0	15	3	98	1.1	3
Cc1ccccc1-c1nc2ccccc2[nH]1	-2	56	-16	133*	2.6	-3
COc1cc(C=O)ccc1OCCCOc1ccccc1[N+](=O)[O-]	2	1	-2	130*	2	4
Cc1ccc(NC(=O)Nc2ncccc2C)cc1	0	56	-20	149*	2.5	-4
CC(=O)c1cc(NC(=O)c2ccccc2)c(=O)oc1C	0	9	8	96	6.1*	1
CC(C)(C)C(=O)NC(n1cnc2c(N3CCOCC3)ncnc21)C(Cl)(Cl)Cl (stereo not drawn)	1	10	-2	89	0.73	-8
Cn1cc(C(=O)c2ccc(Cl)cc2Cl)cc1C(=O)N/N=C(\N)COc1ccc(F)cc1	-1	-23	-22	99	0.5	0
Cc1ccc(C(=O)NC(=S)NCC2CCCO2)cc1 (stereo not drawn)	-1	31	-8	129*	2.5	-2
O=Nc1c(-c2cccc([N+](=O)[O-])c2)nc2ncccn12	2	x	-9	x	x	8
CCOc1ccc(NC(=O)C(=S)NC2CCCCC2)cc1	2	57	-17	126	1.6	-3

Screening results deposited in PubChem by several laboratories.
